Results as given in ChEMBL document CHEMBL4130485, “Inhibitors of Yellow Fever Virus replication based on 1,3,5-triphenyl-4,5-dihydropyrazole scaffold: Design, synthesis and antiviral evaluation” (Eur J Med Chem, 2017).

How the values were obtained:
West Nile virus = test: Antiviral activity against West Nile virus clinical isolate infected in golden hamster BHK21 cells assessed as protection against virus-induced cytopathic effect after 3 to 4 days by MTT assay; format: functional, organism-based; settings: BHK-21
In short: (§1)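 BHK-21 cells (MDBK for BVDV) seeded at 5×10^4 (BHK) or 3×10^4 (MDBK) cells/well and grown overnight to confluence. Infected at m.o.i. 0.01 in maintenance MEM-Earle with 0.5% inactivated FBS. Serial compound dilutions added 2 h later (final 100, 20, 4, 0.8 µM; DMSO ≤0.1%). Viability read by MTT after 3–4 days at 37 °C. EC50 obtained by linear regression against untreated controls; mean of three determinations.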

Human orthopneumovirus = test: Antiviral activity against Human respiratory syncytial virus A2 ATCC VR 1540 infected in African green monkey Vero 76 cells assessed as protection against virus-induced cytopathic effect after 5 days by crystal violet staining-based plaque reduction assay; format: functional, organism-based; settings: ATCC VR 1540, Vero 76, 120 h
Yellow fever virus [1] = test: Potency index, ratio of azauridine EC50 to compound EC50 for Yellow fever virus 17D vaccine (Stamaril Pasteur J07B01); format: functional
Yellow fever virus [2] = test: Antiviral activity against Yellow fever virus 17D vaccine (Stamaril Pasteur J07B01) infected in golden hamster BHK21 cells assessed as protection against virus-induced cytopathic effect after 3 to 4 days by MTT assay; format: functional, organism-based; settings: BHK-21; in short: as §1
Vaccinia virus = test: Antiviral activity against Vaccinia virus Lister ATCC VR 1549 infected in African green monkey Vero 76 cells assessed as protection against virus-induced cytopathic effect after 3 days by crystal violet staining-based plaque reduction assay; format: functional, organism-based; settings: Orthopoxvirus vaccinia, ATCC VR 1549, Vero 76, 72 h
[3] = Cytotoxicity against golden hamster BHK21 cells assessed as decrease in cell viability after 72 hrs by MTT assay; format: cell-based, Mesocricetus auratus, BHK-21
In short: (§2)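 Uninfected MDBK (6×10^5 cells/mL, 10% horse serum) or BHK (1×10^6 cells/mL, 10% FBS) cells in MEM-Earle with serial compound dilutions at 37 °C, 5% CO2, run in parallel with the antiviral assays. Viability read by MTT after 72 h. CC50 by linear regression; mean of three determinations.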

[4] = Cytotoxicity against bovine MDBK cells assessed as decrease in cell viability after 72 hrs by MTT assay; format: cell-based, Bos taurus; settings: cattle; in short: as §2
Human alphaherpesvirus 1 = test: Antiviral activity against Human herpesvirus 1 KOS ATCC VR 1493 infected in African green monkey Vero 76 cells assessed as protection against virus-induced cytopathic effect after 3 days by crystal violet staining-based plaque reduction assay; format: functional, organism-based; settings: Human alphaherpesvirus 1, KOS, Vero 76, 72 h
[5] = test system: Vesicular stomatitis Indiana virus; test: Antiviral activity against Vesicular stomatitis virus Indiana ATCC VR 158 infected in African green monkey Vero 76 cells assessed as protection against virus-induced cytopathic effect after 2 days by crystal violet staining-based plaque reduction assay; format: functional, organism-based; settings: ATCC VR 158, Vero 76, 48 h
[6] = Antiviral activity against Human enterovirus B Faulkner ATCC VR 185 infected in African green monkey Vero 76 cells assessed as protection against virus-induced cytopathic effect after 3 days by crystal violet staining-based plaque reduction assay; format: functional, cell-based; settings: Faulkner ATCC VR 185, Vero 76, 72 h
[7] = Cytotoxicity against human MT4 cells assessed as decrease in cell viability after 96 hrs by MTT assay; format: cell-based
In short: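 Exponentially growing MT-4 cells seeded at 1×10^5 cells/mL in RPMI-1640 with 10% FBS and incubated with serial compound dilutions at 37 °C, 5% CO2. Viability read by MTT after 96 h. CC50 by linear regression versus untreated controls.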

[8] = Selectivity index, ratio of CC50 for golden hamster BHK21 cells to EC50 for Yellow fever virus 17D; format: toxicity; settings: read-out: Ratio CC50/EC50
In short: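 Selectivity index calculated as BHK-21 CC50 divided by YFV EC50, both from MTT assays.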

[9] = test system: Human immunodeficiency virus 1; test: Antiviral activity against HIV1 3B infected in human MT4 cells assessed as protection against virus-induced cytopathic effect after 4 days by MTT assay; format: functional, organism-based; settings: Human immunodeficiency virus 1, 3B, MT4, 96 h
In short: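 MT-4 cells (1×10^4/well) in RPMI with serial compound dilutions, infected with 100 CCID50 HIV-1 (m.o.i. 0.01). Viability read by MTT after 4 days at 37 °C. EC50 for 50% protection from cytopathicity obtained by linear regression versus untreated controls; mean of three determinations.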

[10] = test system: Bovine viral diarrhea virus 1; test: Antiviral activity against Bovine viral diarrhea virus NADL ATCC VR 534 infected in bovine MDBK cells assessed as protection against virus-induced cytopathic effect after 3 to 4 days by MTT assay; format: functional, organism-based, Bovine viral diarrhea virus 1-NADL; settings: Bovine viral diarrhea virus isolates and strains, ATCC VR 534, MDBK; in short: as §1
[11] = Selectivity index, ratio of CC50 for bovine MDBK cells to EC50 for Bovine viral diarrhea virus NADL ATCC VR 534; format: toxicity; settings: cattle, read-out: Ratio CC50/EC50
In short: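 Selectivity index calculated as MDBK CC50 divided by BVDV EC50, both by MTT.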

dengue virus type 2 = test: Antiviral activity against Dengue virus type 2 clinical isolate infected in golden hamster BHK21 cells assessed as protection against virus-induced cytopathic effect after 3 to 4 days by MTT assay; format: functional, organism-based; settings: BHK-21; in short: as §1
[12] = test system: Mammalian orthoreovirus 1; test: Antiviral activity against Reovirus 1 infected in golden hamster BHK21 cells assessed as protection against virus-induced cytopathic effect after 3 to 4 days by MTT assay; format: functional, organism-based; settings: Mammalian orthoreovirus 1, BHK-21; in short: as §1
[13] = Cytotoxicity against African green monkey Vero 76 cells assessed as decrease in cell viability after 48 to 96 hrs by MTT assay; format: cell-based; settings: chlorocebus sabaeus
In short: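 Vero 76 cells seeded at 5×10^5 cells/mL in D-MEM with 10% FBS and incubated with serial compound dilutions at 37 °C, 5% CO2. Viability read by MTT after 48–96 h. CC50 by linear regression versus untreated controls.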

Enterovirus C = test: Antiviral activity against Enterovirus C Sabin […] infected in African green monkey Vero 76 cells assessed as protection against virus-induced cytopathic effect after 2 days by crystal violet staining-based plaque reduction assay; format: functional, organism-based; settings: Vero 76, 48 h
[14] = Selectivity index, ratio of CC50 for African green monkey Vero 76 cells to EC50 for Human coxsackievirus B5 Faulkner; format: toxicity; settings: read-out: Ratio CC50/EC50
In short: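 Selectivity index calculated as Vero 76 CC50 (MTT) divided by CVB-5 plaque-reduction EC50.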

In the case of `NS(=O)(=O)c1ccc(N2N=C(c3ccc(OCc4ccccc4)cc3)CC2c2cccc(Cl)c2)cc1` (stereo not given), the EC50 (West Nile virus) is reported as > 45 µM, the EC50 (Human orthopneumovirus) is reported as > 85 µM and the “Ratio EC50” value (Yellow fever virus [1]) is reported as 10. The EC50 (Yellow fever virus [2]) was 2 µM, the EC50 (Vaccinia virus) was > 85 µM and the CC50 at 72 h [3] was 45 to 47 µM. The CC50 at 72 h [4] was 40 µM, the EC50 (Human alphaherpesvirus 1) was > 85 µM and the EC50 [5] was > 85 µM. The EC50 [6] was > 85 µM, the CC50 at 96 h [7] was 36 µM and the selectivity ratio [8] was 22.5. The EC50 [9] was 11 µM, the EC50 [10] was 5.5 µM and the selectivity ratio [11] was 7.3. The EC50 (dengue virus type 2) was > 45 µM, the EC50 [12] was > 47 µM and the CC50 [13] was 85 µM. For the same molecule, the EC50 (Enterovirus C) was > 85 µM.

In the case of `NS(=O)(=O)c1ccc(N2N=C(c3ccc(Oc4ccccc4)cc3)CC2c2ccc(F)cc2)cc1` (stereo not given), the EC50 (West Nile virus) is reported as > 9 µM, the EC50 (Human orthopneumovirus) is reported as > 25 µM and the “Ratio EC50” value (Yellow fever virus [1]) is reported as 10. The selectivity ratio [14] was 4.2, the EC50 (Yellow fever virus [2]) was 1.8 µM and the EC50 (Vaccinia virus) was > 25 µM. The CC50 at 72 h [3] was 8 to 9 µM, the CC50 at 72 h [4] was 6 µM and the EC50 (Human alphaherpesvirus 1) was > 25 µM. The EC50 [5] was > 25 µM, the EC50 [6] was 6 µM and the CC50 at 96 h [7] was 33 µM. For the same molecule, the selectivity ratio [8] was 5, the EC50 [9] was > 33 µM and the EC50 [10] was > 6 µM. For the same molecule, the EC50 (dengue virus type 2) was > 9 µM, the EC50 [12] was > 8 µM and the CC50 [13] was 25 µM. For the same molecule, the EC50 (Enterovirus C) was > 25 µM.

For `Cc1cccc(C2CC(c3ccc(OCc4ccccc4)cc3)=NN2c2ccc(S(N)(=O)=O)cc2)c1` (stereo not given), the EC50 (West Nile virus) was > 9 µM, the EC50 (Human orthopneumovirus) was > 100 µM and the “Ratio EC50” value (Yellow fever virus [1]) was 10. For the same molecule, the selectivity ratio [14] was 12.5, the EC50 (Yellow fever virus [2]) was 1.8 µM and the EC50 (Vaccinia virus) was > 100 µM. For the same molecule, the CC50 at 72 h [3] was 8 to 9 µM, the CC50 at 72 h [4] was 56 µM and the EC50 (Human alphaherpesvirus 1) was > 100 µM. For the same molecule, the EC50 [5] was > 100 µM, the EC50 [6] was 8 µM and the CC50 at 96 h [7] was 44 µM. The selectivity ratio [8] was 5, the EC50 [9] was > 44 µM and the EC50 [10] was 12.5 µM. For the same molecule, the selectivity ratio [11] was 4.5, the EC50 (dengue virus type 2) was > 9 µM and the EC50 [12] was > 8 µM. The CC50 [13] was 100 µM and the EC50 (Enterovirus C) was > 100 µM.

With `NS(=O)(=O)c1ccc(N2N=C(c3ccc(Oc4ccccc4)cc3)CC2c2ccccc2F)cc1` (stereo not given) the EC50 (West Nile virus) was > 34 µM, the EC50 (Human orthopneumovirus) was > 96 µM and the “Ratio EC50” value (Yellow fever virus [1]) was 10. For the same molecule, the selectivity ratio [14] was 13.7, the EC50 (Yellow fever virus [2]) was 1.9 µM and the EC50 (Vaccinia virus) was > 96 µM. For the same molecule, the CC50 at 72 h [3] was 32 to 34 µM, the CC50 at 72 h [4] was 36 µM and the EC50 (Human alphaherpesvirus 1) was > 96 µM. For the same molecule, the EC50 [5] was > 96 µM, the EC50 [6] was 7 µM and the CC50 at 96 h [7] was 36 µM. For the same molecule, the selectivity ratio [8] was 17.9, the EC50 [9] was > 36 µM and the EC50 [10] was > 36 µM. For the same molecule, the EC50 (dengue virus type 2) was > 34 µM, the EC50 [12] was > 32 µM and the CC50 [13] was 96 µM. For the same molecule, the EC50 (Enterovirus C) was > 96 µM.

In the case of `NS(=O)(=O)c1ccc(N2N=C(c3ccc(Oc4ccccc4)cc3)CC2c2ccccc2Cl)cc1` (stereo not given), the EC50 (West Nile virus) is reported as > 9 µM, the EC50 (Human orthopneumovirus) is reported as > 29 µM and the “Ratio EC50” value (Yellow fever virus [1]) is reported as 10. For the same molecule, the selectivity ratio [14] was 2.8, the EC50 (Yellow fever virus [2]) was 1.8 µM and the EC50 (Vaccinia virus) was > 29 µM. For the same molecule, the CC50 at 72 h [3] was 8 to 9 µM, the CC50 at 72 h [4] was 5 µM and the EC50 (Human alphaherpesvirus 1) was > 29 µM. For the same molecule, the EC50 [5] was > 29 µM, the EC50 [6] was 10.5 µM and the CC50 at 96 h [7] was 40 µM. The selectivity ratio [8] was 5, the EC50 [9] was > 40 µM and the EC50 [10] was > 5 µM. For the same molecule, the EC50 (dengue virus type 2) was > 9 µM, the EC50 [12] was > 8 µM and the CC50 [13] was 29 µM. The EC50 (Enterovirus C) was > 29 µM.

For `NS(=O)(=O)c1ccc(N2N=C(c3ccc(Oc4ccccc4)cc3)CC2c2cccc(F)c2)cc1` (stereo not given), the EC50 (West Nile virus) was > 10 µM, the EC50 (Human orthopneumovirus) was > 28 µM and the “Ratio EC50” value (Yellow fever virus [1]) was 10. The selectivity ratio [14] was 6.7, the EC50 (Yellow fever virus [2]) was 1.8 µM and the EC50 (Vaccinia virus) was > 28 µM. For the same molecule, the CC50 at 72 h [3] was 10 to 11 µM, the CC50 at 72 h [4] was 12 µM and the EC50 (Human alphaherpesvirus 1) was > 28 µM. For the same molecule, the EC50 [5] was > 28 µM, the EC50 [6] was 4.2 µM and the CC50 at 96 h [7] was 25 µM. For the same molecule, the selectivity ratio [8] was 5.6, the EC50 [9] was > 25 µM and the EC50 [10] was > 12 µM. For the same molecule, the EC50 (dengue virus type 2) was > 10 µM, the EC50 [12] was > 11 µM and the CC50 [13] was 28 µM. For the same molecule, the EC50 (Enterovirus C) was > 28 µM.
